In the library only some 1.8% were active in any assay of this set; here they are far more common.
M4 ag: CHRM4 agonism in calcium assay; CHO-K1 hM4/Gqi5, Fluo-8 calcium fluorescence; vehicle 0%, full acetylcholine response 100%; activation, % at 3 µM; 360,000 compounds, 0.14% hits;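 active = activation above the run mean over all test wells plus 3 SD, cut at about 32% in these data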;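 also: peak over basal fluorescence ratio per well then scaled between controls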
Target sequence (P08173 whole entry, looked up): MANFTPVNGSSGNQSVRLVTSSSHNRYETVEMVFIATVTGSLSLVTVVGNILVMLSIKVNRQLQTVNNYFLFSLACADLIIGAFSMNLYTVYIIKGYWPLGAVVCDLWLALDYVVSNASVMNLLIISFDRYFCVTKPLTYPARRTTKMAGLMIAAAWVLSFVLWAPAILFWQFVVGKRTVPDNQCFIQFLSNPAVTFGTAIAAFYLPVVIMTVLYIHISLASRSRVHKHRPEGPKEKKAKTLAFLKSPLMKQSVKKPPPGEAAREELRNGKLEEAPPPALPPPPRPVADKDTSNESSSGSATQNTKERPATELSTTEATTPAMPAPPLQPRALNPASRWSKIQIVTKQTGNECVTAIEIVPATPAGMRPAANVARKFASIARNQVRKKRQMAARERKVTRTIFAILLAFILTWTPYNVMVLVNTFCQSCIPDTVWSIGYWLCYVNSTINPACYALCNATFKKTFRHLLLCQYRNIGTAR
M4 PAM: positive allosteric modulators of human muscarinic M4 receptor; P08173; CHO-K1 hM4/Gqi5, Fluo-8 calcium fluorescence, ACh EC20; 0% = ACh EC20, 100% = maximal ACh; activation, % at 3 µM; 360,000 compounds, 0.4% hits; AID 624126;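 active = activation above its plate's cutoff, the mean activation of sample wells plus 3 SD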
M5 ag: CHRM5 agonism in calcium assay. 360,000 compounds, 0.19% hits. CHO-K1 hM5 cells, Fluo-8 calcium fluorescence; 0% DMSO wells, 100% maximal acetylcholine response. P08912. activation, % at 3 µM;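 active = activation above the run's mean over test compounds plus 3 SD, cut at about 23% in these data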;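 also: signal is peak over basal fluorescence ratio across the kinetic read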
CHRM5 antagonist: CHRM5 antagonism in calcium assay. P08912. AID 624040. 360,000 compounds, 0.59% hits. inhibition, % at 3 µM. CHO-hM5 cells, Fluo-8 calcium fluorescence, ACh EC80;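 active = inhibition above a per-plate cutoff, the mean of that plate's test compounds plus 3 SD, cut at about 27% in these data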
CHRM4 antagonist: antagonists of human muscarinic M4 receptor (CHRM4). P08173. CHO-hM4 cells, ACh EC80, Fluo-8 calcium fluorescence. inhibition, % at 3 µM. 360,000 compounds, 0.73% hits. AID 624125;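 active = inhibition above its plate's cutoff, the mean inhibition of sample wells plus 3 SD, cut at about 27% in these data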
CHRM5 PAM: CHRM5 positive allosteric modulation. P08912. CHO-K1 hM5, Fluo-8 calcium, ACh EC20 PAM; 0% = ACh EC20, 100% = ACh EC100. activation, % at 3 µM. 360,000 compounds, 0.3% hits. AID 624038;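 active = activation above the run cutoff, the mean activation of all test compounds plus 3 SD, cut at about 18% in these data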
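Replicates: One well per compound, no replicates | System: Human M5 receptor in CHO-K1 cells | Benchmarks: Low control EC20 acetylcholine (0%), high control EC100 acetylcholine (100%) | Probe or stimulus: Acetylcholine, EC20 level | Times: Fluo-8 loading 80 min at 37 °C plus 30 min room temperature | Signal: Intracellular calcium via Fluo-8 fluorescence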
Large screens that a line does not name were inactive.

Cc1cc(C(=O)CSc2nc3ccccc3[nH]2)c(C)n1CC1CCCO1 (stereo not given)	M4 ag 34.5, CHRM5 antagonist 60.3, CHRM4 antagonist 66.3
Cc1cc(OCC(=O)Nc2ccncc2)c(C)cc1Br	CHRM5 antagonist 34
CC(C)(C)c1nnc(N/N=C/c2cc(Br)ccc2O)n(N)c1=O	CHRM4 antagonist 34
Cc1cccc2cc(CN(CC3CCCO3)C(=O)NC3CCCCC3)c(=O)[nH]c12 (stereo not given)	none
N#Cc1cccc(NC(=O)COc2ccc(-n3ccnc3)cc2)c1	CHRM5 antagonist 40
CN1CC[C@@H]2C(=O)N3CCc4ccc(-c5ccc6c(c5)OCO6)cc4[C@@H]3C[C@@H]21	none
O=P(CCO)(c1ccccc1)c1ccccc1	none
O=C(c1cccs1)N1C[C@H](O)[C@@H](n2cc(C3CC3)nn2)C[C@@H]1c1ccccc1	none
O=C(N/N=C/c1ccccn1)c1ccc(Cl)c(Cl)c1	none
Cc1ccc(F)cc1NC(=O)CCc1c(C)[nH]c(=O)c(C#N)c1C	none
Cc1cccc(C(=O)OCC(=O)NCc2ccc(Cl)cc2)c1	none
CNc1nc(-c2cccc(C(=O)N(C)C)c2)cn2ccnc12	none
Cc1ccc(Cl)cc1NC(=O)CCC(=O)Nc1cc(Cl)ccc1C	CHRM5 PAM 24
CC(OC(=O)c1cc(Br)ccc1O)C(=O)NCc1ccc2c(c1)OCO2 (stereo not given)	none
COc1cc2c(cc1OC)C(=O)N1[C@H]3c4ccccc4OC[C@@H]3[C@H](c3ccccc3)[C@]1(C)C(=O)N2	none
O=[N+]([O-])c1ccc(S(=O)Cc2ccccc2)c([N+](=O)[O-])c1 (stereo not given)	CHRM4 antagonist 77
Cc1ccc(NC(=S)c2nc3ccccc3[nH]2)cc1	CHRM5 antagonist 46.8
COc1ccc(F)cc1S(=O)(=O)n1nnc2ccccc21	M4 PAM 22
Cc1nc2ccccc2c(=O)n1CCc1ccc(O)cc1	none
C#CCOCCOCCOCCNc1nc(N2CCN(C(=O)[C@H](CCC(=O)O)n3cc([C@@H](N)[C@H](C)CC)nn3)CC2)nc(N2CCN(C(=O)[C@H](CCCCN)n3cc([C@@H](N)CC(N)=O)nn3)CC2)n1	none
COc1ccc(C(=O)NC(=S)NNC(=O)c2ccc(C)cc2)cc1	M4 ag 118, M5 ag 75
CCOC(=O)N1CCN(c2ncc(C(F)(F)F)cc2Cl)CC1	M4 PAM 23.1
O=C(NCc1ccc(F)cc1)C1CCCN(S(=O)(=O)c2cccc3nonc23)C1 (stereo not given)	CHRM5 PAM 20
COc1ccc(NC(=O)CN(C)C(=O)c2cccc(S(=O)(=O)N3CCN(c4ccc(F)cc4)CC3)c2)cc1	CHRM5 antagonist 30
COc1ccc(Cn2c(C)nc3ccc([N+](=O)[O-])cc3c2=O)cc1	none
COC(=O)c1cn(NC(=O)c2cc(OC)cc(OC)c2)c(=O)c2ccccc12	none
CCCN(CC#CC(O)(c1ccccc1)c1cccnc1)CCC (stereo not given)	none
Cc1cc(C)cc(N(CCC#N)C(=O)CSC2=Nc3ccccc3C3CC=NN23)c1 (stereo not given)	M5 ag 24
Cc1cc(C(=O)CN2C(=O)NC(C)(c3cc(F)ccc3F)C2=O)c(C)n1C1CC1 (stereo not given)	none
CCCN(C#N)c1nc(NCC)nc(NC(C)C)n1	CHRM5 antagonist 53.2
O=C(c1ccc([N+](=O)[O-])cc1)N(Cc1ccc(Cl)cc1Cl)N1C(=O)CCCC1=O	CHRM4 antagonist 67
CC(=O)Oc1ccc(C(=O)Nc2ccc(S(=O)(=O)NCC3CCCO3)cc2)cc1 (stereo not given)	none
CCC(=O)N1CCCC(C)(C(=O)Nc2ccc(C)c(C)c2)C1 (stereo not given)	none
O=C(Nc1ccc(Cl)cc1)c1ccc(-n2cncn2)c([N+](=O)[O-])c1	CHRM4 antagonist 29
O=C(NCc1ccccc1C(F)(F)F)C1CC(c2ccc(C(F)(F)F)cc2)=NO1 (stereo not given)	none
Cn1c(=O)c([N+](=O)[O-])c(Cl)c2ccccc21	CHRM4 antagonist 41
Cc1cc(C(=O)N/N=C/c2c(C)[nH]n(-c3ccccc3)c2=O)n[nH]1	CHRM5 PAM 19
CCCc1cc(=O)n2nc(N3CCC(C(=O)Nc4cccc(C(C)=O)c4)CC3)sc2n1	none
Nc1c(-c2ccccc2)c(CSc2nc3ccccc3[nH]2)nn1-c1ccc(C(=O)O)cc1	M4 PAM 24
CN1CCC(=C2c3ccccc3C(O)c3ccccc32)CC1 (stereo not given)	CHRM5 antagonist 98.7, CHRM4 antagonist 96.2
CN(CC(=O)Nc1cccc(F)c1)C(=O)c1cccnc1Sc1ccc(Cl)cc1	none
N#Cc1c(-c2ccccc2Cl)cc(C2CC2)nc1N	M4 ag 61.5, M5 ag 55.8
CCOc1ccc(-c2cc(C(=O)N3CCN(c4ccccn4)CC3)c3ccccc3n2)cc1	none
COc1ccc(C2NCCc3c2[nH]c2ccccc32)cc1CSc1nc2ccccc2s1 (stereo not given)	CHRM4 antagonist 31.7
CC(=O)OCc1c(C(F)(F)F)nn(C)c1Oc1ccccc1	CHRM5 PAM 19
CN(C)c1ccc(/C=C/c2cccc[n+]2[O-])cc1	none
C=CCSc1nsc(NC(=O)Nc2ccc(F)cc2)n1	CHRM5 antagonist 33
CCN(CC)CCOCCOC(=O)C1(c2ccccc2)CCCC1	CHRM5 antagonist 96, CHRM4 antagonist 91
CN1C2CCC1CC(OC(c1ccccc1)c1ccccc1)C2 (stereo not given)	CHRM5 antagonist 99, CHRM4 antagonist 99
CC1(c2ccc(OC(F)F)cc2)NC(=O)N(CC(=O)Nc2ccc(S(N)(=O)=O)cc2)C1=O (stereo not given)	none
CCOC(=O)c1ccc(S(=O)(=O)N2CCC(C(=O)Nc3nnc(C)o3)CC2)cc1	none
O=C(NCC(F)(F)F)c1csc([C@@H]2O[C@H](CO)[C@H](O)[C@H](O)[C@H]2O)n1	none
Cc1ccc(C)c(N2CCN(S(=O)(=O)c3ccc4c(c3)NC(=O)CO4)CC2)c1	none
O=C(NCc1ccccc1Cl)C1CCCN(c2ncnc3c2nc2n3CCCCC2)C1 (stereo not given)	none
Cc1ccccc1-c1nc(CSc2nc3c(c(=O)[nH]2)CCC3)c(C)o1	none
O=C(Nc1cccc(NC(=O)c2ccc(-c3ccc(Br)cc3)o2)c1)c1ccco1	CHRM5 antagonist 31, CHRM4 antagonist 32
O=C(O)c1cccc2c1Cc1cc(Cl)ccc1-2	none
Cc1ccc(NC(=O)c2ccc(-n3cncn3)c([N+](=O)[O-])c2)cc1	none
C/C(=N\NC(=O)c1ccc(Cl)cc1)c1cccs1	M4 PAM 22
N#CC1(Nc2ccc(S(N)(=O)=O)cc2)CCCC1	none
COc1cc(C(=O)Nc2ccc(N3CCN(C(=O)c4ccc(C)cc4)CC3)cc2)cc(OC)c1OC	none
Cc1cccc(NC(=O)C(C)SCc2nc3sc4c(c3c(=O)[nH]2)CCCC4)n1 (stereo not given)	none
CC#C[C@@H](CC)c1ccc2ccn(C)c2c1	CHRM5 antagonist 27

From PubChem BioAssay
